TRPN1 ag – zebrafish TRPN1 (NompC) channel agonism. activation, % at 3 µM. HEK293 zebrafish TRPN1-YFP, Fluo-8 calcium fluorescence; 100% = response to 87 µM carbachol. 0.18% of 220,000 active;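 active means activation above its plate's cutoff, the mean activation of test wells on that plate plus 3 SD, cut at about 19% in these data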;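 further: 0% = DMSO alone and 100% = 87 µM carbachol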
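Material – zebrafish TRPN1-YFP in HEK293 cells · Doses – 3 µM single point · Schedule – dye 1 h 37 °C plus 30 min RT · Signal – Fluo-8 calcium fluorescence, excitation 470-495 nm, emission 515-575 nm · Read-out – % activation versus carbachol response · Control set – carbachol high, DMSO low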
CHO-K1 Ca PAM – counter-screen for M1 PAMs: effect in parental CHO-K1 cells | ATP EC20, Fluo-8 calcium fluorescence; 0% at ATP EC20, 100% at ATP max | activation, % at 3 µM | 0.02% of 360,000 active | AID 602247;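 active means activation above the run cutoff, the mean activation of all test compounds plus 3 SD, cut at about 40% in these data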;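 further: peak over basal fluorescence ratio in a 140 s read after ATP addition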
TRPML3 agonist – activates the human TRPML3 channel; 0.29% of 220,000 active; AID 1448; activation, % at 3 µM; HEK293 TRPML3-YFP, Fluo-8 calcium fluorescence; 100% = the carbachol control signal;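 active means activation above its plate's cutoff, the mean activation of the plate's test wells plus 3 SD, cut at about 12% in these data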;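 further: 0% = DMSO only wells and 100% = carbachol wells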
Target sequence (Q8TDD5 whole entry, looked up): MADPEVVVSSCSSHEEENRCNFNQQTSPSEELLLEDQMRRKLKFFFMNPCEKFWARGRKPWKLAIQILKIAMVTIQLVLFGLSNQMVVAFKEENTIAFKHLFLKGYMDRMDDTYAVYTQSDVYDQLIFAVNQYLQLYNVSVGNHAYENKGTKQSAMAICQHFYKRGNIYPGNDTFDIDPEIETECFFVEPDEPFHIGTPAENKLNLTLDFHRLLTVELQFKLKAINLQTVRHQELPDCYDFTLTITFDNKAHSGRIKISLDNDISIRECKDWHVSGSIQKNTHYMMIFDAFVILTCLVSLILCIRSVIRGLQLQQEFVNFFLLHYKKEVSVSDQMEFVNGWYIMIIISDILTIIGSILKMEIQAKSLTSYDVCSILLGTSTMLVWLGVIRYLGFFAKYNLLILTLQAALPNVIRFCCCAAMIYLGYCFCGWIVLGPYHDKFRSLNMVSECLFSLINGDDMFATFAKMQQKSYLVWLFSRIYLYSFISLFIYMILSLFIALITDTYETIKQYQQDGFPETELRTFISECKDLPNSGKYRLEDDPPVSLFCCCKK
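Material: TRPML3-YFP stable HEK293 cells | Dosing: One concentration, 3 µM nominal, 0.3% DMSO | Timing: 125 s total fluorescence read per well | Technique: Fluo-8 calcium dye fluorescence, ex 470-495, em 515-575 nm | Measure: Percent activation from peak-to-basal fluorescence ratio, scaled between DMSO and carbachol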
M1 ag parental – counter-screen for M1 agonists: effect in parental CHO-K1 cells; Fluo-8 calcium fluorescence; scaled to maximal ATP response, vehicle zero; activation, % at 3 µM; 0.48% of 360,000 active; AID 602248; in the data active means activation above about 15%;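 further: untransfected CHO-K1 host cells lacking M1 receptor as counterscreen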
CHO-K1 Ca antag – M1 antagonist counterscreen hit in parental CHO-K1 cells; ATP-induced calcium, Fluo-8 fluorescence; inhibition, % at 3 µM; 0.6% of 360,000 active; AID 602250;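 active means inhibition above a per-plate cutoff, the plate's mean sample inhibition plus 3 SD, cut at about 24% in these data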;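 further: 0% = DMSO plus EC80 ATP and 100% = DMSO alone without ATP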
Active calls of the source: *; . = no result given. Sampled rows, rich in hits. Any-hit rate of the full collection: about 1.2%.

SMILES | TRPN1 ag | CHO-K1 Ca PAM | TRPML3 agonist | M1 ag parental | CHO-K1 Ca antag
O=C(Nc1ccccc1)OCCCCCOC(=O)Nc1ccccc1 | . | 0 | . | 9 | 26*
Cc1cccc(Cc2cccc(C)c2O)c1O | . | -5 | . | 0 | 2
COc1ccccc1CN1CCSCC1 | -1 | 10 | 0 | 1 | -4
O=C1CC(N2CCN(C/C=C/c3ccccc3)CC2)C(=O)N1CCc1ccccc1 (centres undefined) | 3 | 0 | 2 | 16* | -2
CC(C)Nc1ncnc2c1ncn2[C@H]1CN(Cc2ccc(F)cc2)C[C@@H](CO)O1 | . | 13 | . | 1 | -11
COc1ccc(N2CC(NC(=O)Nc3ccccc3)CC2=O)cc1 (centres undefined) | 1 | 1 | 0 | 15* | 11
CCNc1ccc2noc3c2c1C(=O)c1ccccc1-3 | 2 | -2 | 3 | 51* | 27*
COc1ccc(C(=O)NCC(c2ccco2)N2CCc3ccccc3C2)c(OC)c1 (centres undefined) | . | 31 | . | 0 | -24
CCCCC(=O)N(C)c1c(C)nc2ccc(C(=O)NCCOc3ccc(OC)cc3)cn12 | . | 27 | . | 1 | -17
CCC(=O)N1CCC1(C)C(=O)Nc1ccc(OC)c(OC)c1 (centres undefined) | . | 27 | . | 1 | 3
CC(=O)c1ccc(N2CCN(C(=O)c3nn(C)c4c3CS(=O)(=O)c3ccccc3-4)CC2)cc1 | . | -11 | . | 16* | -2
O=C(NCC1CCCCC1)c1cc(-c2cc(F)ccc2OCC2CCCO2)n[nH]1 (centres undefined) | . | 14 | . | 2 | 3
Cc1ccc2cc(S(=O)(=O)NCCCN3CCOCC3)ccc2c1 | 3 | 23 | 1 | 19* | -1
On1ccccc1=S | . | 18 | . | 3 | 25*
COc1cc(/C=N/n2c(=S)[nH]nc(C)c2=O)cc([N+](=O)[O-])c1O | 0 | -6 | 0 | 5 | 25*
Cc1cc(OCC(=O)Nc2ccncc2)c(C)cc1Br | 4 | -15 | 3 | 14 | 32*
CN(C)CCN1CCN(C2CN(Cc3cn(Cc4ccc(F)cc4)nn3)S(=O)(=O)C2)CC1 (centres undefined) | . | 13 | . | 1 | -9
CCOC(=O)C1CCN(C(=O)/C(=C/c2ccccc2)NC(=O)c2ccccc2)CC1 | . | 12 | . | 16* | -8
C[C@H](NC(=O)c1ccco1)C(=O)NC1CCCCCC1 | . | 10 | . | 2 | -8
COc1ccc(/C=N/NC(=O)c2ccc(CN3C(=O)c4cccc5cccc3c45)cc2)cc1O | 0 | -9 | 0 | 0 | 3
CC(=O)Nc1ccc(C(=O)COC(=O)C2CCCCC2)c(F)c1 | . | 2 | . | 4 | -9
CCOC(=O)CC1C(=O)NCCN1C(=O)c1ccc(Cl)c(Cl)c1 (centres undefined) | . | 74* | . | 4 | -14
Cc1ccccc1NC(=O)c1cccc(S(=O)(=O)N2CCCCC2)c1 | . | 1 | . | 1 | -14
COC(=O)c1sc2nc(CSc3nc4ccc(C)cc4[nH]3)[nH]c(=O)c2c1C | 0 | -5 | 1 | 0 | 5
CCOc1ccc(CCNC(=O)COC(=O)c2cccc(N(C)C)c2)cc1OCC | . | 8 | . | 0 | -4
SMILES | TRPN1 ag | CHO-K1 Ca PAM | TRPML3 agonist | M1 ag parental | CHO-K1 Ca antag
COc1ccc(NC(=O)CN2CCC(C(=O)c3ccc(F)cc3)CC2)c(OC)c1 | . | -9 | . | 37* | -11
CCOc1ccc(Cl)cc1CNCCCSc1ncccn1 | . | 13 | . | 19* | 10
CC(C)(C)c1ccccc1NC(=O)Nc1nc(C(N)Cc2ccc(F)cc2)cs1 (centres undefined) | . | -14 | . | 0 | -1
CC(=O)N1CCCc2cc(S(=O)(=O)N3CCCC(C(=O)N4CCN(c5ccccc5)CC4)C3)ccc21 (centres undefined) | . | 11 | . | 16* | -4
O=C(O)c1cccc([N+](=O)[O-])c1C(=O)Nc1ccc2ccccc2c1 | . | -2 | . | 0 | -5
N#Cc1ccsc1NC(=O)CCc1ccccc1 | -1 | 16 | 0 | 1 | -10
CCCNC(=O)Cn1c(=O)/c(=C\c2ccc(-c3ccc([N+](=O)[O-])cc3)o2)s/c1=C\C(=O)C(C)(C)C | 16 | 7 | 3 | 23* | 23
COc1ccc(NC(=O)c2cccc3c(-c4ccc(O)c(OC)c4)coc23)cc1 | . | -2 | . | 2 | -2
Cc1cc(C(=O)Nc2ccc(S(=O)(=O)N3CCCC3)cc2)cs1 | 1 | -13 | -1 | 1 | 25*
